The list is not random: actives were taken first. Their share in the collection is about 3%.
S1P3 ag: S1P3 (human) receptor agonism; S1P3 NFAT-BLA reporter cells, FRET ratio; relative to 1 µM S1P, basal subtracted; Q99500; 60,000 compounds, 0.1% hits; activation, % at 4.5 µM; AID 373;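 active = activation above the screen-wide mean plus 3 SD, cut at about 4.5% in these data, passing the limit was not always enough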
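Assay system: CHO cells stably expressing human S1P3, Gα16 and NFAT-β-lactamase reporter. Timing: overnight plating, 4 h compound 37 °C, 2 h substrate RT. Signal: β-lactamase FRET emission ratio 460/535 nm. Measure: percent activation versus median 1 µM S1P response, basal-subtracted, per plate. Repeats: primary screen single test, confirmation screen in triplicate.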
S1P1 ag-PAM: activates or potentiates agonism at human S1P1 receptor; P21453; S1P1 CRE-bla cells, forskolin, beta-lactamase FRET, potentiator mode; S1P1 agonist co-added at EC20, 2 nM; 100% = saturating reference agonist, 0% = basal; activation, % at 9.5 µM; 56,000 compounds, 0.57% hits; AID 449;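 active = activation above a cutoff set at the mean activation of all tested compounds plus 3 SD, cut at about 54% in these data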;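 also: forskolin at 4 µM as EC80 and the EC20 agonist is SEW2871; 100% = SEW2871 at its EC100 plus forskolin at EC80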
Target sequence (P21453 whole entry, looked up): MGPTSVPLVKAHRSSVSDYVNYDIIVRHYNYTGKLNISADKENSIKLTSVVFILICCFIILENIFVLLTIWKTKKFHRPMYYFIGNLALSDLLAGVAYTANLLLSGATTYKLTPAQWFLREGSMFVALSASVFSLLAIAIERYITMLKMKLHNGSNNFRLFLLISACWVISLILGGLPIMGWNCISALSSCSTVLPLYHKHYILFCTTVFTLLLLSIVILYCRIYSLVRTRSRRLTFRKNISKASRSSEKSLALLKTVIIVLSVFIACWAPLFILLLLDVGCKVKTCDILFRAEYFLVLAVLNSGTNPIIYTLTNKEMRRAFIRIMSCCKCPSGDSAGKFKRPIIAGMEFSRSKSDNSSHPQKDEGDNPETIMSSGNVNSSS
HTR1A agonist: 5-HT1a (human) receptor agonism | CHO 5-HT1a Ga15 NFAT-bla reporter, FRET ratio; 0% basal, 100% maximal reference agonist | activation, % at 10 µM | 65,000 compounds, 0.56% hits | AID 567;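 active = activation above the screen-wide mean activation plus 3 SD, cut at about 19% in these data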;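 also: 0% = DMSO wells and 100% = 5-CT at EC100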
HTR1E antagonist: antagonists of human 5-HT1E serotonin receptor; P28566; CHO 5-HT1E Ga15 NFAT-bla reporter, FRET, antagonist; inhibition, % at 6 µM; 65,000 compounds, 0.99% hits; AID 571;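 active = inhibition above a set limit, the mean inhibition across every tested compound plus 3 SD, cut at about 29% in these data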;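 also: signal is the 460 over 535 nm emission ratio of beta-lactamase substrate; 0% = agonist plus DMSO wells and 100% = wells without agonist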
5HT1a antag: antagonists of human 5-HT1a serotonin receptor; P08908; CHO 5-HT1a Ga15 NFAT-bla reporter, antagonist mode; inhibition, % at 10 µM; 62,000 compounds, 0.68% hits;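 active = inhibition above the mean of all tested compounds plus 3 SD, cut at about 43% in these data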;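 also: receptor stimulated by 5-CT agonist at 100 nM near EC80; beta-lactamase reporter measured by ratiometric fluorescence of a cleavable substrate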
5HT1E ag: 5-HT1E (human) receptor agonism; P28566; CHO 5-HT1E Ga15 NFAT-bla reporter, FRET; 0% DMSO wells, 100% control agonist wells; AID 574; activation, % at 6 µM; 65,000 compounds, 0.69% hits;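 active = activation above a set limit, the screen-wide mean activation plus 3 SD, cut at about 8.5% in these data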;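 also: 100% = positive control agonist at 1 µM giving full maximal response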
An asterisk follows results filed as active; x = not tested or not shown.

SMILES | S1P3 ag | S1P1 ag-PAM | HTR1A agonist | HTR1E antagonist | 5HT1a antag | 5HT1E ag
Cc1cc(CN2CCN(CCC#N)CC2)c(O)c(C2(C)CCCCC2)c1 | -1 | -18 | 0 | 5 | -12 | 0
CCCn1c(=N)n(CC(O)COc2cccc(C)c2)c2ccccc21 (centres undefined) | -1 | -21 | -2 | -9 | 37 | 0
CCCCC(CC)C(=O)Nc1ccccc1C(=O)NC(C)C (centres undefined) | 0 | x | 1 | -4 | -1 | 1
CCCCOC(=O)C1Cc2ccccc2C(=O)O1 (centres undefined) | 0 | x | -3 | -6 | 7 | 0
CCc1ccccc1OCCCCN1CCCC1 | -1 | x | -1 | -9 | 6 | 12*
O=C(Oc1ccc2[nH]cc(CCN3C(=O)c4ccccc4C3=O)c2c1)c1ccco1 | -1 | -19 | -1 | -7 | -12 | 38*
Cc1ccc(C)c(N(CC(=O)NCCSCc2ccco2)S(C)(=O)=O)c1 | 0 | -8 | 0 | -9 | -4 | 1
FC(F)(F)c1cccnc1N1CCN(c2ncnc3nc[nH]c23)CC1 | -1 | 8 | 1 | 5 | -8 | 1
O=C(CN1CCN(Cc2ccc(Cl)cc2)C1=O)NCCN1CCCC1 | 0 | 4 | 2 | 17 | -4 | 1
O=C(CN(C(=O)CCC(=O)Nc1nccs1)c1ccc(F)c(Cl)c1)NCc1ccco1 | 0 | -9 | -2 | 5 | 0 | -1
COc1ccc2cc3cc(C(=O)NCCN4CCN(c5ccccc5F)CC4)oc3nc2c1 | -2 | 10 | 5 | 3 | 71* | 17*
C=CCc1ccccc1OCC(O)CN1CCN(c2ccccc2OC)CC1 (centres undefined) | x | x | 2 | -1 | 91* | 1
Cc1cccc(N2CCN(C(=O)Cc3c(C(=O)O)[nH]c4ccc(Cl)cc34)CC2)c1C | -1 | -61 | -3 | -5 | -4 | 60*
Cc1cc(C)n(-c2nncn2/N=C/c2ccccc2F)n1 | -1 | 7 | -2 | 12 | 55* | -2
C=CCNC(=O)c1ccccc1Cl | -1 | 0 | -1 | 7 | -4 | 0
CCCCN=CC1=C(O)C(C(=O)OC)C(C)(C)CC1=O (centres undefined) | -1 | x | 0 | 0 | 2 | -1
O=C(COC(=O)c1ccccc1S(=O)(=O)N1CCCCC1)NCC(F)(F)F | 1 | 12 | -5 | 29* | 12 | -1
Fc1ccc(CNc2ncnc3c2cnn3-c2ccccc2)cc1 | -1 | -30 | 0 | 17 | 12 | 1
CSc1ccccc1NS(=O)(=O)c1ccc2c(c1)OCCO2 | -1 | -14 | -3 | 3 | 4 | 0
COC(=O)c1ccc2c(=O)n(Cc3ccc4c(c3)OCO4)c(SCC(=O)N3CCCC3)nc2c1 | x | x | 96* | 12 | 5 | -5
Clc1ccc(OCc2nc(-c3ccncc3)no2)c(Br)c1 | 0 | 72* | 0 | 4 | -9 | 0
Cn1c(Cn2c(=O)sc3ccccc32)nnc1SCC(=O)Nc1ccc2c(c1)OCO2 | -1 | 19 | 0 | -20 | 6 | 0
COc1ccc(-c2cc(C(=O)N3CCN(C(c4ccccc4)c4ccccc4)CC3)no2)cc1OC | 0 | 0 | -2 | -25 | 37 | 2
CCN(Cc1ccccc1)C(c1cccs1)c1nnnn1C1CCCCC1 (centres undefined) | -1 | -11 | -1 | 7 | 44* | 0
CC(C)(C)c1csc(NC(=O)c2ccc(Cl)s2)n1 | 0 | 27 | -1 | 19 | 35 | -1
SMILES | S1P3 ag | S1P1 ag-PAM | HTR1A agonist | HTR1E antagonist | 5HT1a antag | 5HT1E ag
c1ccc(-c2nc(NC3CC3)nc(-n3ccnc3)n2)cc1 | 0 | -11 | 0 | 29* | 29 | 2
CCC1CCCCN1C(=O)CSc1nnc(-c2c[nH]c3ccccc23)o1 (centres undefined) | -1 | 79* | 1 | -131 | -14 | 1
CCn1c(SCC(=O)Nc2cc(C)ccc2C)nc2c(c1=O)SC(C)C2 (centres undefined) | -1 | -6 | 70* | 0 | 13 | 1
COc1ccc(-n2ncc3c(N(C)C4CCCCC4)ncnc32)cc1 | 0 | 34 | 31* | -11 | -4 | 2
N#Cc1cnn(-c2ccccc2)c1N | x | x | 0 | 0 | 6 | 0
Brc1ccc(C2=Nn3c(nnc3-c3n[nH]c4c3CCC4)SC2)cc1 | 2 | -49 | -1 | 57* | 30 | 0
COc1cccc(-n2c(SCC(=O)NCCC3=CCCCC3)nc3n[nH]c(C)c3c2=N)c1 | 0 | -33 | 0 | -8 | -13 | 1
CCOc1ccc2[nH]c(=O)c(CN(Cc3cccs3)Cc3nnnn3C(C)(C)CC)cc2c1 | 0 | 9 | 7 | 17 | 32 | 9.5*
Cn1cccc1C(=O)Nc1nc(-c2ccccn2)cs1 | 1 | 6 | -1 | 2 | 15 | 0
Cn1cnnc1SCCn1c(N2CCCCC2)nc2c1c(=O)[nH]c(=O)n2C | 1 | -12 | -2 | -10 | -2 | 0
O=S(=O)(Nc1cccc2ncccc12)c1cccs1 | 1 | 28 | -7 | 79* | 84* | 1
CN(C=O)CP(=O)(O)CCN1CCCC1=O | 0 | -17 | -1 | -4 | -18 | 1
O=C(COC(=O)C1COc2ccccc2O1)NC(=O)Nc1ccc2c(c1)OCCO2 (centres undefined) | 0 | 13 | 2 | -8 | 4 | -1
COc1ccccc1-c1nc(-c2cccc(C)c2)no1 | -1 | 99* | -1 | 5 | 10 | 0
COC(=O)c1ccc(OCC2c3cc(OC)c(OC)cc3CCN2C(=O)c2ccco2)cc1 (centres undefined) | x | x | 3 | 36* | 23 | 0
CCOc1cc(N2CCOCC2)c(OCC)cc1NC(=O)c1cc(-c2ccco2)nc2ccccc12 | x | x | 2 | 50* | 27 | 0
CCOC(=O)C1=C(Cn2cnc3ccccc32)NC(=O)NC1c1cc(C)ccc1C (centres undefined) | 0 | -102 | 8 | 1 | -6 | 2
O=C(NC1CCCCC1)C(c1ccco1)N(Cc1cccs1)C(=O)Cn1nnc2ccccc21 (centres undefined) | 0 | -20 | -3 | 8 | 46* | -1
CC(=O)c1cccc(NC(=O)c2nccnc2C(=O)O)c1 | 1 | 11 | 109* | 5 | -14 | -1
Cc1ccc(-c2nn(C)c(=O)c3ccccc23)cc1S(=O)(=O)NCCO | -1 | x | -2 | 29* | 6 | 0
